ChEMBL document CHEMBL5126625, “Discovery of AZD4831, a Mechanism-Based Irreversible Inhibitor of Myeloperoxidase, As a Potential Treatment for Heart Failure with Preserved Ejection Fraction” (J Med Chem, 2022)
Values after ≈ are worked out from the molar mass of the structure shown.

Columns and labels:
[1] = Toxicity in dog assessed as body weight by 9 months toxicology study; parameters: species or system Canis lupus familiaris; settings: in vivo, 6570 h
Procedure, shortened: (§1)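 Pivotal 9-month repeat-dose toxicology study in dogs at doses up to 100 mg/kg/day, with food consumption, body weight and pathology monitored.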

[2] = Toxicity in dog assessed as NOAEL by 9 months toxicology study; parameters: species or system Canis lupus familiaris; settings: in vivo, 6570 h
Procedure, shortened: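 Pivotal 9-month repeat-dose toxicology study in dogs with daily dosing up to 100 mg/kg/day. Endpoints included food consumption, body weight and pathology. The NOAEL was assigned from these findings.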

Cytochrome P450 2C9 = Cytochrome P450 2C9 (Homo sapiens, UniProt P11712); test: Inhibition of human recombinant CYP2C9 using coumarin as substrate preincubated with enzyme for 10 mins followed by NADPH addition and measured after 20 to 50 mins by fluorescence based method
Sequence of Cytochrome P450 2C9 (P11712 whole entry): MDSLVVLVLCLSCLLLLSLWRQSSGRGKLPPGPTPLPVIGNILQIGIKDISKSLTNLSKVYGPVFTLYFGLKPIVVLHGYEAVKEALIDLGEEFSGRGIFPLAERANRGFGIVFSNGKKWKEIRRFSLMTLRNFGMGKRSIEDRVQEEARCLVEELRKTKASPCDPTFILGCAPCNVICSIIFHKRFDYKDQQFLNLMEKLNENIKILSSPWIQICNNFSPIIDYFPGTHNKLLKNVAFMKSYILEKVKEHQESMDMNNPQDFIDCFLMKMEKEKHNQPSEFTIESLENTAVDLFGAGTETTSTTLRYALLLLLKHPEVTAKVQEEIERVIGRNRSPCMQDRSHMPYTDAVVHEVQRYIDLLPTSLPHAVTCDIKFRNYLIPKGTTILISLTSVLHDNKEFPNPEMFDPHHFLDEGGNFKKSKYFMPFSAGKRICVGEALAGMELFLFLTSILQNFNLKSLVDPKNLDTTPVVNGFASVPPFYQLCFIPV

Mus musculus = test: In vivo inhibition of MPO in peritoneal lavage of zymosan-induced neutrophilic peritonitis BALB/c mouse model at 0.01 to 10 umol/kg, po administered 2 hrs prior to zymosan injection and measured after 2 hrs by chemiluminescence assay; format: functional, organism-based; settings: dose 0.01-10 µmol/kg, time 4.0 hrs, DDE = dose-dependent effect
Procedure, shortened: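 BALB/c mice given 10, 1, 0.1 or 0.01 µmol/kg orally 2 h before intraperitoneal zymosan. Peritoneal lavage collected 2 h later and peroxidase activity quantified by chemiluminescence; neutrophils dominate the infiltrate, so activity attributed to MPO.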

[3] = Toxicity in female rat assessed as NOAEL by 6 months toxicology study; settings: in vivo, 4380 h
Procedure, shortened: (§2)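 Pivotal 6-month repeat-dose toxicology study in rats with daily dosing up to 125 mg/kg/day. Males and females were assessed separately, and a NOAEL was assigned for each sex.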

[4] = Oral bioavailability in Beagle dog measured up to 24 hrs by LC-MS/MS analysis; format: ADME, organism-based, Canis lupus familiaris; settings: in vivo
Cytochrome P450 1A2 = target: T1, Cytochrome P450 1A2 (Homo sapiens, UniProt P05177); test: Inhibition of human recombinant CYP1A2 using coumarin as substrate preincubated with enzyme for 10 mins followed by NADPH addition and measured after 20 to 50 mins by fluorescence based method
T1 sequence (P05177 whole entry): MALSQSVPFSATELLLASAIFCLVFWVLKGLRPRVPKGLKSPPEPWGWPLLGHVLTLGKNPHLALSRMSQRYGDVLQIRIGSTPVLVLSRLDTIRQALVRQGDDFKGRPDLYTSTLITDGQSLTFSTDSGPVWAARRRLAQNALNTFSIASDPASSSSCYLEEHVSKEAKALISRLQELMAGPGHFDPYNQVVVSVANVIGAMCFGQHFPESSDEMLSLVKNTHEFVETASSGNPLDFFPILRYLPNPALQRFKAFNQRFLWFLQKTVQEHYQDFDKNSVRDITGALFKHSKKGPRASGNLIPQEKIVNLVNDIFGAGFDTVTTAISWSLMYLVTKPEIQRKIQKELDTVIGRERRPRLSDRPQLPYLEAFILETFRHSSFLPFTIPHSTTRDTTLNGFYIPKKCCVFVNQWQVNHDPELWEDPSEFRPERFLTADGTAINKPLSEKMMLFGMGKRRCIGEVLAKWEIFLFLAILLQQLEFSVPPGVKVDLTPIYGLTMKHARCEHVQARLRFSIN

Cytochrome P450 3A4 = Cytochrome P450 3A4 (Homo sapiens, UniProt P08684)
Sequence of Cytochrome P450 3A4 (P08684 whole entry): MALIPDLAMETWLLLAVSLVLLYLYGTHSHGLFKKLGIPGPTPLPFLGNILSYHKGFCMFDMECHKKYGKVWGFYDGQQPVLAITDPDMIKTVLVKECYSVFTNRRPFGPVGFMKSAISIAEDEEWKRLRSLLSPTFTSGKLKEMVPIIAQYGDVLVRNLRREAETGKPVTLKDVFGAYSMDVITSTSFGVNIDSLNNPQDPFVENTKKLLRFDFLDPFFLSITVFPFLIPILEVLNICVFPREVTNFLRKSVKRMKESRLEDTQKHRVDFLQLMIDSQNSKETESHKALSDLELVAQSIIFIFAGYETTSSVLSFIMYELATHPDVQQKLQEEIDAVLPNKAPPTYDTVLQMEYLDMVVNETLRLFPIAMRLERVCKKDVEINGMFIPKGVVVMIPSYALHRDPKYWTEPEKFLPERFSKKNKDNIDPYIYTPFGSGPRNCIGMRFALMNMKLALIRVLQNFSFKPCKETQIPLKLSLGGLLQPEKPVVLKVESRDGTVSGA

[5] = target: Voltage-gated inwardly rectifying potassium channel KCNH2 (Homo sapiens, UniProt Q12809)
Sequence of Voltage-gated inwardly rectifying potassium channel KCNH2 (Q12809 whole entry): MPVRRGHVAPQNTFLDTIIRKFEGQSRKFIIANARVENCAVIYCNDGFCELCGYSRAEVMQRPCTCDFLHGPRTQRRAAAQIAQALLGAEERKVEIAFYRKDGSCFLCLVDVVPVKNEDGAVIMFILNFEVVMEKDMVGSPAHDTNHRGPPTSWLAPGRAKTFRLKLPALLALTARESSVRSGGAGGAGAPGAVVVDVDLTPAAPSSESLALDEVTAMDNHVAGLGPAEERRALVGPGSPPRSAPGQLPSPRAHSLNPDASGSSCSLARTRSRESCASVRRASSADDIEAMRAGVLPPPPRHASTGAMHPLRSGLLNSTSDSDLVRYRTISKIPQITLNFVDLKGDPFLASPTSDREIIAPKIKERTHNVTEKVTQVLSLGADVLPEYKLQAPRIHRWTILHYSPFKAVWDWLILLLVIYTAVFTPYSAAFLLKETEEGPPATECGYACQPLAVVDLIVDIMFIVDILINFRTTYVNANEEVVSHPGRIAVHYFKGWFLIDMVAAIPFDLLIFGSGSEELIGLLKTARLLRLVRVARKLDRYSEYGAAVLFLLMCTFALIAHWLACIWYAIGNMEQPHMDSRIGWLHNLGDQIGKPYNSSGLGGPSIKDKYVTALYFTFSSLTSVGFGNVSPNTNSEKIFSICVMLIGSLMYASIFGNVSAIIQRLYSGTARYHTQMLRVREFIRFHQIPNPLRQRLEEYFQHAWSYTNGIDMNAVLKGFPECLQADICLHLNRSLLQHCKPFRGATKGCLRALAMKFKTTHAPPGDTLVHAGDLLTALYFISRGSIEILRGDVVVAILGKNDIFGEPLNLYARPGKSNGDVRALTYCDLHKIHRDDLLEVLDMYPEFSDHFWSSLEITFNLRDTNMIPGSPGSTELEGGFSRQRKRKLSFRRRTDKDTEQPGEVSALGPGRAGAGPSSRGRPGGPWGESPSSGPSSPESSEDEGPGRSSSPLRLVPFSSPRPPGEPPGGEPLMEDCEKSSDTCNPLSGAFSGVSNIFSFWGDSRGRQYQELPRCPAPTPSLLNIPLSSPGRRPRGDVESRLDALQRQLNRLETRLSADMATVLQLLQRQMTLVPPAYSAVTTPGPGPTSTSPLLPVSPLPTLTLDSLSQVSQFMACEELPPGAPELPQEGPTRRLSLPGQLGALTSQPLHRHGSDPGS

[6] = Drug uptake in human hepatocytes assessed as covalent binding measured per mg protein; format: ADME, cell-based, Hepatocyte
Procedure, shortened: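 [14C]-labelled compound incubated with human hepatocytes; covalently bound radioactivity expressed as pmol per mg protein.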

[7] = Lipophilicity, log D of the compound; settings: octanol/water
Cytochrome P450 2C19 = Cytochrome P450 2C19 (Homo sapiens, UniProt P33261); test: Inhibition of human recombinant CYP2C19 using coumarin as substrate preincubated with enzyme for 10 mins followed by NADPH addition and measured after 20 to 50 mins by fluorescence based method
Sequence of Cytochrome P450 2C19 (P33261 whole entry): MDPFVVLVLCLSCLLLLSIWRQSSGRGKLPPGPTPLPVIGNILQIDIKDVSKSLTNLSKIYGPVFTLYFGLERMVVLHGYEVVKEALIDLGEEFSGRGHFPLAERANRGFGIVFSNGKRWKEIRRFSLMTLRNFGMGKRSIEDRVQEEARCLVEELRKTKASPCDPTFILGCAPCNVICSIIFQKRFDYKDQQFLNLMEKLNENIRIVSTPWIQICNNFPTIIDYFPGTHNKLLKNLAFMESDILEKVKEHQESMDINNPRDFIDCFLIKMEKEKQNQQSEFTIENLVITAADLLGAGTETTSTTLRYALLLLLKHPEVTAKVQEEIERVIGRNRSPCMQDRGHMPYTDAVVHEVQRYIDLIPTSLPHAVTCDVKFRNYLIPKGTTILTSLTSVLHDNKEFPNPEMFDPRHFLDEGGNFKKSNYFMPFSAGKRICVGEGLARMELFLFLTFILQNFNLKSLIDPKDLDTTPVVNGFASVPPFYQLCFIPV

[8] = Toxicity in dog assessed as food intake by 9 months toxicology study; parameters: species or system Canis lupus familiaris; settings: in vivo, 6570 h; procedure, shortened: as §1
[9] = Toxicity in rat bone marrow by micronucleus test
[10] = Toxicity in male rat assessed as NOAEL by 6 months toxicology study; settings: in vivo, 4380 h; procedure, shortened: as §2
Cytochrome P450 2D6 = Cytochrome P450 2D6 (Homo sapiens, UniProt P10635); test: Inhibition of CYP2D6 (unknown origin) using coumarin as substrate preincubated with enzyme for 10 mins followed by NADPH addition and measured after 20 to 50 mins by fluorescence based method
Sequence of Cytochrome P450 2D6 (P10635 whole entry): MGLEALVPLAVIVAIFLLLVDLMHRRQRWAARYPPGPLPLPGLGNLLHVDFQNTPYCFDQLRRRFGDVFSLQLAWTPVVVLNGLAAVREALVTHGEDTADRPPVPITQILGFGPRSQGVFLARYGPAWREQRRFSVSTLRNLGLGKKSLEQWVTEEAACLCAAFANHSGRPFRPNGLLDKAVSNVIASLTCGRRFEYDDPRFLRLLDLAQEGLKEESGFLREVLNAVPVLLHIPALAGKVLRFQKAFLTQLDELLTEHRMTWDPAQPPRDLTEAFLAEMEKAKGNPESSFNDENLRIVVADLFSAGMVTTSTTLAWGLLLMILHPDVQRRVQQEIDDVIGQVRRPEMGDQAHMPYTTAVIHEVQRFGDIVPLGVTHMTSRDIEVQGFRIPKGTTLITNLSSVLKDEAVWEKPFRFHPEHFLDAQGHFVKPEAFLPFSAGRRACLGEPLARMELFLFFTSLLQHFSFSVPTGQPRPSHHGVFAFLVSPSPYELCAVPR

physchem = settings: phosphate buffer, pH 7.4
[11] = Oral bioavailability in Wistar Han rat measured up to 24 hrs by LC-MS/MS analysis; format: ADME, organism-based; settings: in vivo
[12] = Apparent permeability of the compound across apical to basolateral side in human Caco-2 cells at 10 uM by LC-MS/MS analysis

Structure (SMILES): C[C@@H](N)c1cc(Cl)ccc1Cn1c(=S)[nH]c(=O)c2[nH]ccc21
- Activity [1]: Non-Toxic
- NOAEL [2]: 100 mg/kg/day
- IC50 (Cytochrome P450 2C9): > 30 µM
- inhibition (Mus musculus): Dde
- NOAEL [3]: 125 mg/kg/day
- bioavailability [4]: 52%
- IC50 (Cytochrome P450 1A2): > 30 µM
- IC50 (Cytochrome P450 3A4): 6 µM
- IC50 [5]: 21 µM
- Drug uptake [6]: 56 pmol
- logD [7]: 1.2
- IC50 (Cytochrome P450 2C19): > 30 µM
- Activity [8]: Non-Toxic
- Activity [9]: Non-Toxic
- NOAEL [10]: 125 mg/kg/day
- IC50 (Cytochrome P450 2D6): > 30 µM
- solubility thermodynamic at 18 h (physchem): 270 µM (≈ 90.4 µg/mL)
- bioavailability [11]: 61%
- Papp A→B at 10 µM [12]: 11 ×10⁻⁶ cm/s
